Variants at the floor of the assay were thinned out.
B1: tRNA (parent)
chain: GUUCCGUUGGCGUAAUGGUAACGCGUCUCCCUCCUAAGGAGAAGACUGCGGGUUCGAGUCCCGUACGGAACG

Variants of: B1
Experiment: yeast fitness relative to wild type (ratio to wild type); higher = fitter; tRNA-Arg(CCU), competitive growth, 37 C, YPD
Outline: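 Variants of the tRNA-Arg(CCU) gene, chemically synthesised with a 3% per-site mutation rate at 69 sites, were placed at the native genomic locus in Saccharomyces cerevisiae. The pooled strains were competed in YPD at 37°C for 24 hours in six parallel replicates. Gene amplicons from the start population and from each end population were read by 100-nucleotide paired-end sequencing. Darwinian fitness relative to wild type came from changes in genotype frequencies; genotypes needed ≥ 100 starting reads, and estimates < 0.5 were set to 0.5.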

Compared with GUUCCCUUGGCGUGAUGGUCACGCGUCUCCCUCCUAAGGAGAAGACCGCGGGUUCGAGUCCCGAACAGAACG [G6C A14G A20C U47C U64A G67A], GUUCCCUUGGCGUAAUGGUAGCGCGUCUCGCUCCUAUGGAGAAGACUGCGGGUUCGAGUCCCGUACGGAACG [G6C A21G C30G A37U] is higher in yeast fitness: no more than 0.5 for the first, 0.566 for the second.

GUUCCCUUGGCGUCAUGGUAACGCGUCUCCGUCCUAAGGAGUGGACUGCGGGUUCGAGUCCCGUACGGAACG [G6C A14C C31G A42U A43G] and GUUCCCUUGGCGUAAUGGUAGCGCGUCUCCCUCCUAAGGAGAAGACUGCGGGUUAGAGUCACGUACGGAACG [G6C A21G C55A C61A] cannot be ordered by yeast fitness: no more than 0.5 for the first, no more than 0.5 for the second.

GUUCCCUUGGCGUAAUGGUAACGCGUCUCCCUCCUAAGGAGCAGACUGUGGGUUCGAGUCCUGUACGGAACG [G6C A42C C49U C62U] and GUUCCAUUGGCGUAAUGGUAACGCGUCACCCUCCUAAGGAGAAGACUGCGAGUUCGUGUCCCGUACGGAACG [G6A U28A G51A A57U] cannot be ordered by yeast fitness: no more than 0.5 for the first, no more than 0.5 for the second.

GUUCCCUUGGCGUAAUGGUAACGCGUCUCCCUCCUAAGGAGACGACUGCAGGUUCGAGUCCCGUACGGAACG [G6C A43C G50A] and GUUCCCUUGGCGUAAUGGUAACGCGUCUCCCUCCUAGGGUGAAGCCUGCGGGUUCGAGUGCCGUACGGAACG [G6C A37G A40U A45C C60G] cannot be ordered by yeast fitness: no more than 0.5 for the first, no more than 0.5 for the second.

GUUCCCUUGGCGUAUUGGUAACGCGUCUCCCUCCUAAGGAGAUGACUGCGGGUUCGAGUCCCGUUCGGAACG [G6C A15U A43U A65U] and GUUCCAUUGGCGUAAUGGUAACGCGUCUCCCUCCAAAGGAGAAGACUGCGGGUUCGAGUCCCGUACCGAACG [G6A U35A G67C] cannot be ordered by yeast fitness: no more than 0.5 for the first, no more than 0.5 for the second.

GUUCCAUUGGCGUAAUGGUAACGCGUCUCCCUCCGAAGGAGGAGACUGCGGGUUCCAGUCCCGUACGGAACG [G6A U35G A42G G56C] and GUUCCCUUGGCGUAAUGGUAGCGGGUCUCCAUCCUAAGGAGAAAACUGCGGGUUCGAGUCCCGUACGGAACG [G6C A21G C24G C31A G44A] cannot be ordered by yeast fitness: no more than 0.5 for the first, no more than 0.5 for the second.

First: GUUCCCUUGGCGUAAUGGUAUCGCGUCUCCCUCCUAAGGAGAAGACUGCGGGUUCGAGUCCCGUACGGAACG [G6C A21U]
Second: GUUCCAUUGGCGUAAUGGUAACGCGUCUCCCUCCUAAGGAGAAGACGGCGGGUUCGAGUCCCGUACGGAACG [G6A U47G]
The yeast fitness of the first is higher: 0.673 for the first, 0.594 for the second.

Going from GUUCCCUUGGCGUAAUGGUAACGCGUCUCCCUCCUACGGAGAAGACUGCGGGUUCGAGUCCCGUACGGAACG [G6C A37C] to GUUCCCUUGGCGUAAUGGUAACGCGUCUCCCUCCUAAGGGGAAGACUGCGGGUUCGAGUCCCGUAUGGAACG [G6C A40G C66U], the yeast fitness falls from 0.693 to no more than 0.5.

Compared with GUUCCAUUGGCGUAAUGGUAACGCGUCUCCCUCCAAAGGAGAAGACUGCGGGUUCGAGUCCAGUAGGGAACG [G6A U35A C62A C66G], GUUCCCUUGGCGUAGUGGUAACGCGUCUCCCUCCUAAGGAGAAGACUGCGAGUUCGAGUCCCGUAUGGCACG [G6C A15G G51A C66U A69C] is lower in yeast fitness: 0.694 for the first, no more than 0.5 for the second.

GUUCCCUUGGCGUAAUGGUAGCGCGUCUCCCUCCUAAGGAGAAGACUGCGGGUUCGCGUCCCGUACGGAACG [G6C A21G A57C] and GUUCCCUUGGCGUCAUGGUAACGCGUCUCCCUCCUAAGGAGAAGACUGCGGGUCCGAGUCCCGUACGGAACG [G6C A14C U54C] cannot be ordered by yeast fitness: no more than 0.5 for the first, no more than 0.5 for the second.

Compared with GUUCCAUUGGCGUAAUGGUAACGCGUCUCCCUCCUAAGGAGAAGACUGCGGGUACGAGUCCCGUACGGAACG [G6A U54A], GUUCCAUUGGCGUAAUGGUAACGCGUCUCCCUCCUAAGGAGAAGACUGCGGGUCCGAGUCCCGUACGGAACG [G6A U54C] is higher in yeast fitness: 0.674 for the first, 0.948 for the second.

Compared with GUUCCAUUGGCGUAAUGGUAACGCGCCUCCCUCCUAAGGAGAAGACUGCGGGUUCGAGUCCGGUACGGAACG [G6A U26C C62G], GUUCCAUUGGCGUAAUGGUAACGCGUCUCCCUCCUAAGGAGAAGACAGCGGGUUCGAGUCUCGUACGGAACG [G6A U47A C61U] is higher in yeast fitness: 0.515 for the first, 0.57 for the second.

GUUCCAUUGGCGUAAUGGUAACGCGACUCCCUCCUAAGGAGAAGACUGCGGGUUCGAGUCACGUACGGAACG [G6A U26A C61A] and GUUCCCUUGGCGUAAUGGUAACGCGUCUCCCUCCUACGGAGAAGACUGCGGGUUCGAGUCCCGUACCGAACG [G6C A37C G67C] cannot be ordered by yeast fitness: no more than 0.5 for the first, no more than 0.5 for the second.

Going from GUUCCCUUGGCGUGAUGGUCACGCGUCUCCCUCCUAAGGAGAAGACUGCGGGUUCGAGUCCCGUACGCAACG [G6C A14G A20C G68C] to GUUCCCUUGGCGUAAUGGUAGCGCGUCUCCCCCCUAAGGAGAAGACUACGGGUUCGAGUCCCGUACGGAACG [G6C A21G U32C G48A], the yeast fitness rises from no more than 0.5 to 0.716.

Going from GUUCCAUUGGCGUAAUGGUAACGCGUCUCCCUCCUAAGGAGAAGACUGCGGGUCCGUAUCCCGUUCGGAACG [G6A U54C A57U G58A A65U] to GUUCCCUUGGCGUGAUGGUAACGCGUCUCCCUCCGAAGGAGAAGACUGCGGGUUCGAGUCCCGUACGGAACG [G6C A14G U35G], the yeast fitness rises from no more than 0.5 to 0.605.

Going from GUUCCAUUGGCGUAAUGGUAACGCGUCUCCCUCCUAAGGAGAAGACUGCGGGUUCGAGUCCCGAACGGAACG [G6A U64A] to GUUCCAUUGGCGUAAUGGUAACGCGACUCCCUACUAAGGAGAAGACUGCGCGUUCGAGUCCUGUACGGAACG [G6A U26A C33A G51C C62U], the yeast fitness falls from 0.71 to 0.591.

GUUCCCUUGGCGUAAUGGUGAUGCGUCUCCCUCCUAAGGAGAAGACUGCGGGUUCGAGUCCCGUACGGAACG [G6C A20G C22U] and GUUCCCUUGGCGUAAUGGUAUCGCGUCUCCCUCCUAAGGAGAAGACUGCGGGUUCGAGUCGCGUACGGCACG [G6C A21U C61G A69C] cannot be ordered by yeast fitness: no more than 0.5 for the first, no more than 0.5 for the second.

Compared with GUUCCCUUGGCGUAGUGGUAACGCGUCUCCCUCCUAAGGAGAAGACUGCGGGUUCGAGUCCCGUACGGAACG [G6C A15G], GUUCCCUUGGCGUAUUGGUAACGCGUCUCCCUCCUAAGGAGAAGACUGCGGGUUCGAGUCCCGUACGGAACG [G6C A15U] is lower in yeast fitness: 0.808 for the first, 0.738 for the second.

GUUCCCUUGGCGUAAUGGUAACGCGUCUCCCUCCUGAGGAGAAGACUGCGAGUUCGAGUCCCGUACGGAACG [G6C A36G G51A] and GUUCCAUUGGCGUAAUGGUAACGCGUCUCCCUCCUAAGGAGAAGACUGCGGGUGCGAGUCCCGUUCGGAACG [G6A U54G A65U] cannot be ordered by yeast fitness: no more than 0.5 for the first, no more than 0.5 for the second.
